# Laboratory results from ChEMBL document CHEMBL4689842, “EUbOPEN Chemogenomics Library wave 1” (2021).
# Tested on: Fibroblast
# Experiment: Multiplex assay against human fibroblast
# Assay type: toxicity, cell-based
# Summary of the method: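 Compound was added to live cells that had been stained at seeding with Hoechst33342, BioTracker Green Microtubule Cytoskeleton Dye, MitoTracker Red and Annexin V Alexa Fluor 680, and imaging followed on a CQ1 microscope at 37°C and 5% CO2. CellPathfinder machine-learning gating divided cells into Hoechst high-intensity objects or normal cells, normal cells into healthy, pyknosed or fragmented nuclei, and pyknosed cells into mitotic or apoptotic. Tubulin, mitochondrial-mass and membrane-permeability phenotypes are per cents of healthy-nucleus cells.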
# [1] = 12 h, 1 µM, compound concentration 1 uM, replicate 1
# [2] = 12 h, 1 µM, compound concentration 1 uM, replicate 2
# [3] = 12 h, 10 µM, compound concentration 10 uM, replicate 1
# [4] = 12 h, 10 µM, compound concentration 10 uM, replicate 2
# [5] = 24 h, 1 µM, compound concentration 1 uM, replicate 1
# [6] = 24 h, 1 µM, compound concentration 1 uM, replicate 2
# [7] = 24 h, 10 µM, compound concentration 10 uM, replicate 1
# [8] = 24 h, 10 µM, compound concentration 10 uM, replicate 2
# [9] = 48 h, 1 µM, compound concentration 1 uM, replicate 1
# [10] = 48 h, 1 µM, compound concentration 1 uM, replicate 2
# [11] = 48 h, 10 µM, compound concentration 10 uM, replicate 1
# [12] = 48 h, 10 µM, compound concentration 10 uM, replicate 2
smiles,measurement,setting,value
CCCc1cc(C)[nH]c(=O)c1CNC(=O)c1cc(-c2ccc(N3CCN(C(C)C)CC3)nc2)cc2c1cnn2C(C)C,Population Apoptotic (%),[1],73%
same,Population Fragmented Nuclei (%),[1],26%
same,Population Healthy Nuclei (%),[1],41%
same,Population Hoechst High Intensity Objects (%),[1],22%
same,Population Membrane Permeable-Phenotype (%),[1],4%
same,Population Mitochondria Different-Phenotype (%),[1],32%
same,Population Mitotic Cells (%),[1],26%
same,Population Normal (%),[1],77%
same,Population Pyknosed Nuclei (%),[1],31%
same,Population Tubulin-Different-Phenotype (%),[1],52%
same,Total Cell Count,[1],77
same,Population Apoptotic (%),[2],20%
same,Population Fragmented Nuclei (%),[2],19%
same,Population Healthy Nuclei (%),[2],70%
same,Population Hoechst High Intensity Objects (%),[2],10%
same,Population Membrane Permeable-Phenotype (%),[2],8%
same,Population Mitochondria Different-Phenotype (%),[2],91%
same,Population Mitotic Cells (%),[2],80%
same,Population Normal (%),[2],89%
same,Population Pyknosed Nuclei (%),[2],9%
same,Population Tubulin-Different-Phenotype (%),[2],94%
same,Total Cell Count,[2],56
same,Population Apoptotic (%),[3],48%
same,Population Fragmented Nuclei (%),[3],24%
same,Population Healthy Nuclei (%),[3],32%
same,Population Hoechst High Intensity Objects (%),[3],29%
same,Population Membrane Permeable-Phenotype (%),[3],6%
same,Population Mitochondria Different-Phenotype (%),[3],21%
same,Population Mitotic Cells (%),[3],51%
same,Population Normal (%),[3],70%
same,Population Pyknosed Nuclei (%),[3],42%
same,Population Tubulin-Different-Phenotype (%),[3],69%
same,Total Cell Count,[3],143
same,Population Apoptotic (%),[4],85%
same,Population Fragmented Nuclei (%),[4],13%
same,Population Healthy Nuclei (%),[4],47%
same,Population Hoechst High Intensity Objects (%),[4],5%
same,Population Membrane Permeable-Phenotype (%),[4],79%
same,Population Mitochondria Different-Phenotype (%),[4],100%
same,Population Mitotic Cells (%),[4],14%
same,Population Normal (%),[4],94%
same,Population Pyknosed Nuclei (%),[4],38%
same,Population Tubulin-Different-Phenotype (%),[4],100%
same,Total Cell Count,[4],57
same,Population Apoptotic (%),[5],31%
same,Population Fragmented Nuclei (%),[5],30%
same,Population Healthy Nuclei (%),[5],47%
same,Population Hoechst High Intensity Objects (%),[5],16%
same,Population Membrane Permeable-Phenotype (%),[5],11%
same,Population Mitochondria Different-Phenotype (%),[5],20%
same,Population Mitotic Cells (%),[5],68%
same,Population Normal (%),[5],83%
same,Population Pyknosed Nuclei (%),[5],22%
same,Population Tubulin-Different-Phenotype (%),[5],85%
same,Total Cell Count,[5],86
same,Population Apoptotic (%),[6],33%
same,Population Fragmented Nuclei (%),[6],20%
same,Population Healthy Nuclei (%),[6],51%
same,Population Hoechst High Intensity Objects (%),[6],10%
same,Population Membrane Permeable-Phenotype (%),[6],10%
same,Population Mitochondria Different-Phenotype (%),[6],78%
same,Population Mitotic Cells (%),[6],66%
same,Population Normal (%),[6],90%
same,Population Pyknosed Nuclei (%),[6],27%
same,Population Tubulin-Different-Phenotype (%),[6],82%
same,Total Cell Count,[6],53
same,Population Apoptotic (%),[7],46%
same,Population Fragmented Nuclei (%),[7],21%
same,Population Healthy Nuclei (%),[7],43%
same,Population Hoechst High Intensity Objects (%),[7],25%
same,Population Membrane Permeable-Phenotype (%),[7],4%
same,Population Mitochondria Different-Phenotype (%),[7],37%
same,Population Mitotic Cells (%),[7],53%
same,Population Normal (%),[7],74%
same,Population Pyknosed Nuclei (%),[7],35%
same,Population Tubulin-Different-Phenotype (%),[7],59%
same,Total Cell Count,[7],199
same,Population Apoptotic (%),[8],91%
same,Population Fragmented Nuclei (%),[8],8%
same,Population Healthy Nuclei (%),[8],48%
same,Population Hoechst High Intensity Objects (%),[8],9%
same,Population Membrane Permeable-Phenotype (%),[8],85%
same,Population Mitochondria Different-Phenotype (%),[8],100%
same,Population Mitotic Cells (%),[8],8%
same,Population Normal (%),[8],90%
same,Population Pyknosed Nuclei (%),[8],42%
same,Population Tubulin-Different-Phenotype (%),[8],100%
same,Total Cell Count,[8],60
same,Population Apoptotic (%),[9],66%
same,Population Healthy Nuclei (%),[9],50%
same,Population Hoechst High Intensity Objects (%),[9],20%
same,Population Membrane Permeable-Phenotype (%),[9],7%
same,Population Mitochondria Different-Phenotype (%),[9],23%
same,Population Mitotic Cells (%),[9],33%
same,Population Normal (%),[9],79%
same,Population Pyknosed Nuclei (%),[9],15%
same,Population Tubulin-Different-Phenotype (%),[9],63%
same,Total Cell Count,[9],96
same,Population Apoptotic (%),[10],50%
same,Population Fragmented Nuclei (%),[10],34%
same,Population Healthy Nuclei (%),[10],63%
same,Population Hoechst High Intensity Objects (%),[10],10%
same,Population Membrane Permeable-Phenotype (%),[10],8%
same,Population Mitochondria Different-Phenotype (%),[10],10%
same,Population Mitotic Cells (%),[10],50%
same,Population Normal (%),[10],90%
same,Population Pyknosed Nuclei (%),[10],1%
same,Population Tubulin-Different-Phenotype (%),[10],73%
same,Total Cell Count,[10],120
same,Population Apoptotic (%),[11],77%
same,Population Fragmented Nuclei (%),[11],34%
same,Population Healthy Nuclei (%),[11],25%
same,Population Hoechst High Intensity Objects (%),[11],38%
same,Population Membrane Permeable-Phenotype (%),[11],5%
same,Population Mitochondria Different-Phenotype (%),[11],63%
same,Population Mitotic Cells (%),[11],22%
same,Population Normal (%),[11],61%
same,Population Pyknosed Nuclei (%),[11],40%
same,Population Tubulin-Different-Phenotype (%),[11],68%
same,Total Cell Count,[11],124
same,Population Apoptotic (%),[12],48%
same,Population Fragmented Nuclei (%),[12],22%
same,Population Healthy Nuclei (%),[12],41%
same,Population Hoechst High Intensity Objects (%),[12],54%
same,Population Membrane Permeable-Phenotype (%),[12],0%
same,Population Mitochondria Different-Phenotype (%),[12],42%
same,Population Mitotic Cells (%),[12],51%
same,Population Normal (%),[12],45%
same,Population Pyknosed Nuclei (%),[12],35%
same,Population Tubulin-Different-Phenotype (%),[12],63%
same,Total Cell Count,[12],202
